Values after ≈ are worked out from the molar mass of the structure shown. Active and inactive are the calls of the source. The calls are words filed in the database; no cut-off is given here.
What was measured:
Staphylococcus aureus [1] = test: Antibacterial activity against Staphylococcus aureus ATCC 25923 measured after 18 to 24 hrs by microtiter dilution method; type: functional; settings: time 18-24 hrs
Outline: (§1)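 Compounds were taken up in 25% DMSO at 64 μg/mL and serially diluted two-fold in water (11 dilutions). Log-phase bacteria grown in MHB were diluted to 10^5-10^6 CFU/mL and mixed 1:1 with the dilutions. Plates were incubated at 37 °C for 18-24 h. MIC was the lowest concentration giving no growth by OD492, averaged over three independent experiments.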

[2] = test system: Staphylococcus epidermidis; test: Antibacterial activity against Staphylococcus epidermidis ATCC 51625 measured after 18 to 24 hrs by microtiter dilution method; type: functional; settings: time 18-24 hrs; outline: as §1
Staphylococcus aureus [3] = test: Antibacterial activity against Staphylococcus aureus BNCC 337371 measured after 18 to 24 hrs by microtiter dilution method; type: functional; settings: time 18-24 hrs; outline: as §1
[4] = test system: Streptococcus dysgalactiae; test: Antibacterial activity against Streptococcus dysgalactiae measured after 18 to 24 hrs by microtiter dilution method; type: functional; settings: time 18-24 hrs; outline: as §1
Streptococcus agalactiae = test: Antibacterial activity against Streptococcus agalactiae measured after 18 to 24 hrs by microtiter dilution method; type: functional; settings: time 18-24 hrs; outline: as §1
Enterococcus faecalis = test: Antibacterial activity against Enterococcus faecalis measured after 18 to 24 hrs by microtiter dilution method; type: functional; settings: time 18-24 hrs; outline: as §1
Pasteurella multocida = test: Antibacterial activity against Pasteurella multocida CVCC 1659 measured after 18 to 24 hrs by microtiter dilution method; type: functional; settings: time 18-24 hrs; outline: as §1
Escherichia coli = test: Antibacterial activity against Escherichia coli CICC 10389 measured after 18 to 24 hrs by microtiter dilution method; type: functional; settings: time 18-24 hrs; outline: as §1
Staphylococcus aureus [5] = test: Bacteriostatic activity against Staphylococcus aureus BNCC 337371 assessed as reduction in bacterial load incubated for 2 to 24 hrs prior to 10 fold dilution followed by replating on MH agar plate and measured after 24 hrs by time-kill assay; type: functional, organism-based; settings: time 2-24 hrs
Outline: (§2)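 MRSA-337371 was grown in Mueller-Hinton broth at 37 °C for 6 h with shaking, then diluted to about 6×10^5 CFU/mL. It was exposed to 0.5, 1, 2 and 4× MIC. Samples taken at 0, 2, 4, 6, 8, 12 and 24 h were serially diluted 10-fold in 0.9% saline and plated on MH agar at 37 °C for 24 h. Colonies were counted as log10 CFU/mL, in triplicate.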

Staphylococcus aureus [6] = test: Bacteriostatic activity against Staphylococcus aureus BNCC 337371 assessed as reduction in bacterial load at 2 to 4 times MIC incubated for 8 hrs prior to 10 fold dilution followed by replating on MH agar plate and measured after 24 hrs by time-kill assay relative to control; type: functional; settings: time 32 hrs; outline: as §2
Staphylococcus aureus [7] = test: Antibacterial activity against Staphylococcus aureus BNCC 337371 infected in ip dosed Kunming mouse assessed as increase in mouse survival measured after 7 days; type: functional; settings: for ED50: BNCC 337371, ip, 168 h, time 7 day; for Activity: time 7.0 day
Outline: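 Neutropenic 6-8 week Kunming mice (cyclophosphamide 150 mg/kg ip for four days, then 100 mg/kg one day before inoculation) were infected ip with 0.5 mL MRSA-337371 at 10^8 CFU/mL. About 1 h later they were dosed ip at 5, 8, 15, 25 or 40 mg/kg in DMSO:Tween-80:water 0.5:0.5:9 (10 per group). Mice were observed twice daily, survival was read at day 7, and ED50 was calculated by the Bliss method.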

Staphylococcus aureus [8] = test: Antibacterial activity against Staphylococcus aureus BNCC 337371 infected in Kunming mouse assessed as reduction in bacterial load in lung at 20 to 40 mg/kg, ip measured after 2 days by colony counting method; type: functional, organism-based; settings: dose 20-40 mg/kg, time 2.0 day
Outline: (§3)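 Kunming mice (SPF, 6-8 weeks) were made neutropenic with ip cyclophosphamide, 150 mg/kg for four days and 100 mg/kg one day before infection. They were infected ip with 0.5 mL of MRSA-337371 at 10^8 CFU/mL. About 1 h later, compound was given ip in 0.5 mL vehicle (DMSO:Tween-80:water 0.5:0.5:9). After 2 d of treatment, lung, kidney and liver were weighed, homogenized in saline, diluted 10-fold, plated on MH agar at 37 °C for 24 h in triplicate, and expressed as CFU/g.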

Staphylococcus aureus [9] = test: Antibacterial activity against Staphylococcus aureus BNCC 337371 infected in Kunming mouse assessed as reduction in bacterial load in kidney at 20 to 40 mg/kg, ip measured after 2 days by colony counting method; type: functional, organism-based; settings: dose 20-40 mg/kg, time 2.0 day; outline: as §3
Staphylococcus aureus [10] = test: Antibacterial activity against Staphylococcus aureus BNCC 337371 infected in Kunming mouse assessed as reduction in bacterial load in liver at 20 to 40 mg/kg, ip measured after 2 days by colony counting method; type: functional, organism-based; settings: dose 20-40 mg/kg, time 2.0 day; outline: as §3
Staphylococcus aureus [11] = test: Antibacterial activity against Staphylococcus aureus BNCC 337371 infected in Kunming mouse assessed as reduction in lung tissue damage at 20 to 40 mg/kg, ip measured after 2 days by H and E staining based light microscopic analysis; type: functional, organism-based; settings: dose 20-40 mg/kg, time 2.0 day
Outline: (§4)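 In neutropenic Kunming mice infected ip with MRSA-337371 and treated ip, lungs were taken after 2 d of treatment. They were fixed in 10% buffered formalin, embedded in paraffin, cut into 4 μm sections, stained with H&E and examined by light microscopy against normal and untreated infected groups.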

Staphylococcus aureus [12] = test: Antibacterial activity against Staphylococcus aureus BNCC 337371 infected in Kunming mouse assessed as reduction in inflammatory cell infiltration in pulmonary interstitium at 40 mg/kg, ip measured after 2 days by H and E staining based light microscopic analysis; type: functional, organism-based; settings: time 2.0 day; outline: as §4
Staphylococcus aureus [13] = test: Antibacterial activity against Staphylococcus aureus BNCC 337371 infected in Kunming mouse assessed as thickening of alveolar septum and wall at 20 mg/kg, ip measured after 2 days by H and E staining based light microscopic analysis; type: functional, organism-based; settings: time 2.0 day; outline: as §4
Staphylococcus aureus [14] = test: Antibacterial activity against Staphylococcus aureus BNCC 337371 infected in Kunming mouse assessed as bacterial load in lung at 20 to 40 mg/kg, ip measured after 2 days by colony counting method (reference value: 4.8 log10CFU/ml); type: functional; settings: dose 20-40 mg/kg; time 2 day; outline: as §3
Staphylococcus aureus [15] = test: Antibacterial activity against Staphylococcus aureus BNCC 337371 infected in Kunming mouse assessed as reduction in infiltration of neutrophils cells at 20 to 40 mg/kg, ip measured after 2 days by H and E staining based light microscopic analysis; type: functional, organism-based; settings: dose 20-40 mg/kg, time 2.0 day; outline: as §4
Staphylococcus aureus [16] = test: Antibacterial activity against Staphylococcus aureus BNCC 337371 infected in Kunming mouse assessed as reduction in local congestion in lung at 20 to 40 mg/kg, ip measured after 2 days by H and E staining based light microscopic analysis; type: functional, organism-based; settings: dose 20-40 mg/kg, time 2.0 day; outline: as §4

Row | SMILES | MIC (Staphylococcus aureus [1]) [µM] | MIC [2] [µM] | MIC (Staphylococcus aureus [3]) [µM] | MIC [4] [µM] | MIC (Streptococcus agalactiae) [µM] | MIC (Enterococcus faecalis) [µM] | MIC (Pasteurella multocida) [µM] | MIC (Escherichia coli) [µM] | Activity (Staphylococcus aureus [5]) | fold change (FC) (Staphylococcus aureus [6]) | ED50 (Staphylococcus aureus [7]) [mg/kg] | Activity (Staphylococcus aureus [7]) | Activity (Staphylococcus aureus [10]) | other results
1 | C=C[C@]1(C)C[C@@H](OC(=O)CSc2nc(C)cc(N3CCCC3)n2)[C@@]2(C)[C@H](C)CC[C@]3(CCC(=O)[C@H]32)[C@@H](C)[C@@H]1O | 0.06 (≈ 0.0333 µg/mL) | 0.11 (≈ 0.0611 µg/mL) | 0.06 (≈ 0.0333 µg/mL) | 0.06 (≈ 0.0333 µg/mL) | 0.06 (≈ 0.0333 µg/mL) | 14.4 (≈ 8.01 µg/mL) | 14.4 (≈ 8.01 µg/mL) | > 57.6 | Dose-dependent effect | >=2 | 18 | Dose-dependent effect | inactive | Activity (Staphylococcus aureus [8]): Active; Activity (Staphylococcus aureus [9]): Active; Activity (Staphylococcus aureus [11]): Active; Activity (Staphylococcus aureus [12]): Active; Activity (Staphylococcus aureus [13]): Active
2 | C=C[C@]1(C)C[C@@H](OC(=O)CSCCN(CC)CC)[C@]2(C)[C@H](C)CC[C@]3(CCC(=O)[C@H]32)[C@@H](C)[C@@H]1O [TIAMULIN] | 0.82 (≈ 0.405 µg/mL) | 0.82 (≈ 0.405 µg/mL) | 0.82 (≈ 0.405 µg/mL) | 0.2 (≈ 0.0988 µg/mL) | 0.2 (≈ 0.0988 µg/mL) | 52.5 (≈ 25.9 µg/mL) | 3.28 (≈ 1.62 µg/mL) | 52.5 (≈ 25.9 µg/mL) | Dose-dependent effect | 1 | 25.9 | Dose-dependent effect | inactive | Activity (Staphylococcus aureus [14]): 1.1 log10CFU/ml; Activity (Staphylococcus aureus [15]): Active; Activity (Staphylococcus aureus [16]): Active
3 | C=C[C@]1(C)C[C@@H](OC(=O)CSc2nc(C)cc(N3CCOCC3)n2)[C@@]2(C)[C@H](C)CC[C@]3(CCC(=O)[C@H]32)[C@@H](C)[C@@H]1O | 0.11 (≈ 0.0629 µg/mL) | 0.11 (≈ 0.0629 µg/mL) | 0.11 (≈ 0.0629 µg/mL) | 0.05 (≈ 0.0286 µg/mL) | 0.05 (≈ 0.0286 µg/mL) | 14 (≈ 8 µg/mL) | 14 (≈ 8 µg/mL) | > 56 | Dose-dependent effect | >=2 |  |  |  | 
4 | C=C[C@]1(C)C[C@@H](OC(=O)CSc2nc(C)cc(N3CCC[C@H](CO)C3)n2)[C@@]2(C)[C@H](C)CC[C@]3(CCC(=O)[C@H]32)[C@@H](C)[C@@H]1O | 0.1 (≈ 0.06 µg/mL) | 0.21 (≈ 0.126 µg/mL) | 0.21 (≈ 0.126 µg/mL) | 0.05 (≈ 0.03 µg/mL) | 0.05 (≈ 0.03 µg/mL) | 26.7 (≈ 16 µg/mL) | 26.7 (≈ 16 µg/mL) | > 53.5 |  |  |  |  |  | 
5 | C=C[C@]1(C)C[C@@H](OC(=O)CSc2nc(C)cc(N3CCC(CCO)CC3)n2)[C@@]2(C)[C@H](C)CC[C@]3(CCC(=O)[C@H]32)[C@@H](C)[C@@H]1O | 0.1 (≈ 0.0614 µg/mL) | 0.2 (≈ 0.123 µg/mL) | 0.2 (≈ 0.123 µg/mL) | 0.05 (≈ 0.0307 µg/mL) | 0.05 (≈ 0.0307 µg/mL) | 26.1 (≈ 16 µg/mL) | 52.2 (≈ 32 µg/mL) | > 52.2 |  |  |  |  |  | 
6 | C=C[C@]1(C)C[C@@H](OC(=O)CSc2nc(C)cc(N3CCN(C)CC3)n2)[C@@]2(C)[C@H](C)CC[C@]3(CCC(=O)[C@H]32)[C@@H](C)[C@@H]1O | 0.43 (≈ 0.251 µg/mL) | 0.43 (≈ 0.251 µg/mL) | 0.43 (≈ 0.251 µg/mL) | 0.43 (≈ 0.251 µg/mL) | 0.11 (≈ 0.0643 µg/mL) | 54.8 (≈ 32 µg/mL) | 54.8 (≈ 32 µg/mL) | > 54.8 |  |  |  |  |  | 

Reference: ChEMBL document CHEMBL4706538, “Novel pleuromutilin derivatives with substituted 6-methylpyrimidine: Design, synthesis and antibacterial evaluation” (2020)
